Source: ChEMBL document CHEMBL2311523, “Identification of novel chromenone derivatives as interleukin-5 inhibitors” (Eur J Med Chem, 2013)

Biological target: not listed separately
Experiment: Inhibition of IL-5 in mouse pro-B Y16 cells after 48 hrs by WST1 assay

SMILES | IC50
O=c1c(-c2ccc(O)cc2)coc2cccc(OCC3CCCCC3)c12 | 5.8 µM

Biological target: T1, Interleukin-5 (Mus musculus) (UniProt P04401)
T1 sequence (whole entry): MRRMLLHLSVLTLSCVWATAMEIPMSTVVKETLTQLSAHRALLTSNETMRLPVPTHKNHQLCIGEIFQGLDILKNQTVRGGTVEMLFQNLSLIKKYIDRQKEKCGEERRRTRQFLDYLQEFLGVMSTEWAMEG
Experiment: Inhibition of IL-5 in mouse pro-B Y16 cells at 30 uM after 48 hrs by WST1 assay
Type: cell-based
In short: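 IL-5-dependent mouse pro-B Y16 cells were stimulated with 3 units/mL mIL-5 and incubated 48 h with or without compound. Cell metabolism was read by WST-1 tetrazolium reduction as an index of IL-5-driven proliferation.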

SMILES | inhibition
O=c1c(/C=C/C(O)c2ccc(C(F)(F)F)cc2)coc2cccc(OCC3CCCCC3)c12 (racemic) | 92.7%
COc1cccc2occ(/C=C/C(O)c3ccc(O)cc3)c(=O)c12 (racemic) | 21.3%
CC(C)COc1cccc2occ(/C=C/C(=O)c3ccc(O)cc3)c(=O)c12 | 87.5%
N#Cc1ccc(C(=O)/C=C/c2coc3cccc(OCC4CCCCC4)c3c2=O)cc1 | 9.2%
COc1cccc2occ(/C=C/C(=O)c3ccc(O)cc3)c(=O)c12 | 32.3%
O=C(/C=C/c1coc2cccc(OCC3CCCCC3)c2c1=O)c1ccc(C(F)(F)F)cc1 | 42.7%
O=c1c(/C=C/C(O)c2ccccc2)coc2cccc(OCC3CCCCC3)c12 (racemic) | 93.9%
COc1ccc(C(=O)/C=C/c2coc3cccc(OCC4CCCCC4)c3c2=O)cc1 | 9.3%
COc1ccc(C(O)/C=C/c2coc3cccc(OCC4CCCCC4)c3c2=O)cc1 (racemic) | 93.6%
O=c1c(/C=C/C(O)c2ccc(O)cc2)coc2cccc(OCC3CCCCC3)c12 (racemic) | 92.7%
O=C(/C=C/c1coc2cccc(OCC3CCCCC3)c2c1=O)c1ccccc1 | 17.2%
Cc1ccc(C(O)/C=C/c2coc3cccc(OCC4CCCCC4)c3c2=O)cc1 (racemic) | 93.2%
O=C(/C=C/c1coc2cccc(OCC3CCCCC3)c2c1=O)c1ccc(O)cc1 | 99%
O=C(/C=C/c1coc2cccc(OCC3CCCCC3)c2c1=O)c1ccc(Cl)cc1 | 46.3%
CC(C)(C)c1ccc(C(=O)/C=C/c2coc3cccc(OCC4CCCCC4)c3c2=O)cc1 | 99.2%
O=C(/C=C/c1coc2cccc(OCC3CCCCC3)c2c1=O)c1ccc([N+](=O)[O-])cc1 | 11.8%
O=c1c(/C=C/C(O)c2ccc(F)cc2)coc2cccc(OCC3CCCCC3)c12 (racemic) | 93.2%
Cc1ccc(C(=O)/C=C/c2coc3cccc(OCC4CCCCC4)c3c2=O)cc1 | 57.5%
O=C(/C=C/c1coc2cccc(OCC3CCCCC3)c2c1=O)c1ccc(F)cc1 | 15.4%
CC(C)(C)c1ccc(C(O)/C=C/c2coc3cccc(OCC4CCCCC4)c3c2=O)cc1 (racemic) | 15.7%
N#Cc1ccc(C(O)/C=C/c2coc3cccc(OCC4CCCCC4)c3c2=O)cc1 (racemic) | 94.4%
O=c1c(/C=C/C(O)c2ccc(Cl)cc2)coc2cccc(OCC3CCCCC3)c12 (racemic) | 93.5%
CC(C)COc1cccc2occ(/C=C/C(O)c3ccc(O)cc3)c(=O)c12 (racemic) | 20.6%
O=c1c(/C=C/C(O)c2ccc([N+](=O)[O-])cc2)coc2cccc(OCC3CCCCC3)c12 (racemic) | 93.8%
